According to ChEMBL document CHEMBL4339251, “Prenylated Bibenzyls from the Chinese Liverwort Radula constricta and Their Mitochondria-Derived Paraptotic Cytotoxic Activities” (J Nat Prod, 2019):
The source made the active and inactive calls. The rule behind the calls is not given here.

Assays:
[1] = system: A549; test: Cytotoxicity in human A549 cells assessed as reduction in cell viability incubated for 48 hrs by MTT assay; type: functional, cell-based; conditions: A549, 48 h
Method in brief: (§1)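 MTT viability. U251 and NCI-H1299 were grown in DMEM, the other lines in RPMI 1640, each with 10% FBS, penicillin and streptomycin, at 37 °C in 5% CO2. Cells were seeded in 96-well plates overnight and exposed to a range of concentrations. MTT (5 mg/mL) was added for 4 h, formazan was dissolved in DMSO and absorbance read at 570 nm. Three independent experiments.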

[2] = system: NCI-H1299; test: Cytotoxicity in human NCI-H1299 cells assessed as reduction in cell viability incubated for 48 hrs by MTT assay; type: functional, cell-based; conditions: NCI-H1299, 48 h; method in brief: as §1
[3] = system: MCF7; test: Cytotoxicity in human MCF7 cells assessed as reduction in cell viability incubated for 48 hrs by MTT assay; type: functional, cell-based; conditions: MCF7, 48 h; method in brief: as §1
[4] = system: U-251; test: Cytotoxicity in human U251 cells assessed as reduction in cell viability incubated for 48 hrs by MTT assay; type: functional, cell-based; conditions: U-251, 48 h; method in brief: as §1
[5] = system: SW-620; test: Cytotoxicity in human SW620 cells assessed as reduction in cell viability incubated for 48 hrs by MTT assay; type: functional, cell-based; conditions: SW-620, 48 h; method in brief: as §1
[6] = system: HT-29; test: Cytotoxicity in human HT-29 cells assessed as reduction in cell viability incubated for 48 hrs by MTT assay; type: functional, cell-based; conditions: HT-29, 48 h; method in brief: as §1
[7] = system: KB; test: Cytotoxicity in human KB cells assessed as reduction in cell viability incubated for 48 hrs by MTT assay; type: functional, cell-based; method in brief: as §1
[8] = system: A549; test: Induction of cytoplasmic vacuolization in human A549 cells; type: functional, cell-based
[9] = system: NCI-H1299; test: Induction of cytoplasmic vacuolization in human NCI-H1299 cells at 10 uM measured within 3 hrs by optical microscopy; type: functional, cell-based
Method in brief: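 Morphology. A549 or NCI-H1299 cells were treated at 10 μM and vacuole formation was followed by optical microscopy at the indicated times.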

[10] = system: A549; test: Induction of apoptosis in human A549 cells assessed as early apoptotic cells at 10 uM by annexinV-FITC and propidium iodide staining based flow cytometric analysis (reference value: 1.47%); type: functional
[11] = system: A549; test: Induction of apoptosis in human A549 cells assessed as early apoptotic cells at 20 uM by annexinV-FITC and propidium iodide staining based flow cytometric analysis (reference value: 1.47%); type: functional
[12] = system: A549; test: Induction of apoptosis in human A549 cells assessed as late apoptotic cells at 20 uM by annexinV-FITC and propidium iodide staining based flow cytometric analysis (reference value: 3.14%); type: functional
[13] = system: A549; test: Induction of apoptosis in human A549 cells assessed as necrotic cells at 20 uM by annexinV-FITC and propidium iodide staining based flow cytometric analysis (reference value: 1.44%); type: functional
[14] = system: NCI-H1299; test: Induction of apoptosis in human NCI-H1299 cells assessed as necrotic cells at 10 uM by annexinV-FITC and propidium iodide staining based flow cytometric analysis (reference value: 3.17%); type: functional
[15] = system: NCI-H1299; test: Induction of apoptosis in human NCI-H1299 cells assessed as late apoptotic cells at 20 uM by annexinV-FITC and propidium iodide staining based flow cytometric analysis (reference value: 3.29%); type: functional
[16] = system: NCI-H1299; test: Induction of apoptosis in human NCI-H1299 cells assessed as necrotic cells at 20 uM by annexinV-FITC and propidium iodide staining based flow cytometric analysis (reference value: 3.17%); type: functional
[17] = system: A549; test: Induction of apoptosis in human A549 cells assessed as induction of PARP cleavage at 2.5 to 10 uM incubated for 24 hrs by Western blot analysis; type: functional, cell-based
Method in brief: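 Western blot. Cells were cultured overnight in six-well plates, then exposed to various concentrations for 24 h before immunoblotting.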

[18] = system: A549; test: Induction of cytoplasmic vacuolization in human A549 cells at 10 uM treated for 3 hrs after pre-treatment with pan-caspase inhibitor Z-VAD-FMK for 1 hr by optical microscopy; type: functional, cell-based
Method in brief: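 Caspase-inhibitor morphology. Cells were treated with DMSO, 20 μM Z-VAD-FMK, 10 μM compound, or the combinations for 3 h, then imaged by optical microscopy.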

[19] = system: NCI-H1299; test: Cytotoxicity in human NCI-H1299 cells assessed as reduction in cell viability at 5 uM incubated for 24 hrs in presence of pan-caspase inhibitor Z-VAD-FMK by MTT assay; type: functional, cell-based
[20] = system: A549; test: Induction of mitochondria-derived paraptosis in human A549 cells assessed as formation of fluorescent vacuoles after 3 hrs by Mito-Tracker staining based fluorescence microscopy; type: functional, cell-based
Method in brief: (§2)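 Live-cell imaging. Treated cells on coverslips were stained with Mito-Tracker Red (100 nM) at 37 °C for 30 min, washed three times with PBS and stained with Hoechst 33342 (10 μg/mL) for 15 min. Images were taken by confocal or fluorescence microscopy at the indicated times.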

[21] = system: A549; test: Induction of mitochondria-derived paraptosis in human A549 cells assessed as formation of fusion among swollen mitochondria after 6 to 24 hrs by Mito-Tracker staining based fluorescence microscopy; type: functional, cell-based; method in brief: as §2
[22] = system: A549; test: Induction of mitochondria-derived paraptosis in human A549 cells assessed as reduction in intensity of mitochondria fluorescence up to 24 hrs by Mito-Tracker staining based fluorescence microscopy; type: functional, cell-based
Method in brief: (§3)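 Mitochondrial fluorescence. After treatment for the indicated times, cells were stained with Mito-Tracker Red (100 nM) and 10 000 cells per sample were analysed by flow cytometry. Cells with decreased red fluorescence were gated as "pale" cells.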

[23] = system: NCI-H1299; test: Induction of mitochondria-derived paraptosis in human NCI-H1299 cells assessed as reduction in intensity of mitochondria fluorescence up to 24 hrs by Mito-Tracker staining based fluorescence microscopy; type: functional, cell-based; method in brief: as §3
[24] = system: A549; test: Induction of mitochondria dysfunction in human A549 cells assessed as mitochondrial membrane potential incubated for 1 hr by JC-1 dye based flow cytometry relative to 0 hrs control; type: functional
Method in brief: (§4)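 Membrane potential. After treatment for the indicated times, ΔΨm was measured by JC-1 (5 μg/mL) staining and flow cytometry, relative to the 0 h control. Mean ± SD, n = 3.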

[25] = system: A549; test: Induction of mitochondria-derived paraptosis in human A549 cells assessed as induction of HMGB1 translocation from nucleus to cytoplasm at 10 uM incubated for 24 hrs by immunofluorescence staining; type: functional, cell-based
Method in brief: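 HMGB1 immunofluorescence. Cells were treated at 10 μM for 24 h, fixed in 4% paraformaldehyde for 30 min, permeabilised with 0.3% Triton X-100 for 15 min and blocked with 5% BSA for 30 min. Anti-HMGB1 was applied at 4 °C overnight and the secondary antibody at 37 °C for 1 h. Nuclei were counterstained with DAPI and cells imaged by confocal microscopy.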

[26] = system: NCI-H1299; test: Induction of mitochondria dysfunction in human NCI-H1299 cells assessed as mitochondrial membrane potential incubated for 1 hr by JC-1 dye based flow cytometry relative to 0 hrs control; type: functional; method in brief: as §4
[27] = system: A549; test: Induction of ROS generation in human A549 cells by DCFH-DA staining based flow cytometry; type: functional, cell-based; conditions: TDE = time-dependent effect
Method in brief: (§5)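 ROS by flow cytometry. Cells were exposed for the indicated times, then stained with DCFH-DA (10 μM). DCF mean fluorescence intensity was compared with untreated control. Mean ± SD, n = 3.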

[28] = system: NCI-H1299; test: Induction of ROS generation in human NCI-H1299 cells by DCFH-DA staining based flow cytometry; type: functional, cell-based; conditions: TDE = time-dependent effect; method in brief: as §5
[29] = system: NCI-H1299; test: Induction of ROS generation in human NCI-H1299 cells after 1 hr by DCFH-DA staining based flow cytometry relative to untreated control; type: functional; method in brief: as §5

COC(=O)c1c(CCc2ccccc2)cc(O)c(CC=C(C)C)c1O
IC50 [1]: 6 µM | IC50 [2]: 5.1 µM | IC50 [3]: 10.2 µM | IC50 [4]: 9 µM | IC50 [5]: 6.3 µM | IC50 [6]: 5 µM | IC50 [7]: 6.7 µM | Activity [8]: Active | Activity [9]: Active | Activity [10]: 0.75% | Activity [11]: 2.44% | Activity [12]: 4.14% | Activity [13]: 1.73% | Activity [14]: 3.75% | Activity [15]: 2.95% | Activity [16]: 3.49% | Activity [17]: inactive | Activity [18]: Active | Activity [19]: Active | Activity [20]: Active | Activity [21]: Active | Activity [22]: Active | Activity [23]: Active | Activity [24]: 50% | Activity [25]: Active | Activity [26]: 25% | Activity [27]: Tde | Activity [28]: Tde | fold change (FC) [29]: 30
